proCasp3 act – activates human procaspase-3; P42574; recombinant procaspase-3 D3A, Ac-DEVD-pNA absorbance 405 nm; activation, % at 8.5 µM; actives 0.11% (n = 330,000); AID 463141;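 active = activation above the mean of all tested compounds plus 3 SD, cut at about 21% in these data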
Target sequence (P42574 whole entry D9A/D28A/D175A): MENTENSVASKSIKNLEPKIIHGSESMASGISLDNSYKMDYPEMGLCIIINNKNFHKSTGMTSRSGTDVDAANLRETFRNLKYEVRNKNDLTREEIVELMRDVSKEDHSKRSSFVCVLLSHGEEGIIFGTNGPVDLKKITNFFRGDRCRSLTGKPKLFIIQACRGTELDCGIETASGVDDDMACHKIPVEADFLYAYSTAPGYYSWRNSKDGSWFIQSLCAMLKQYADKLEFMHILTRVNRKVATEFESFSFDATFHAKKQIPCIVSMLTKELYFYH
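material = Procaspase-3 D3A mutant | probe or stimulus = Ac-DEVD-pNA | compound = single dose, 8.5 µM nominal compound, 0.8% DMSO | timing = 1 h preincubation, 2 h reaction | measured by = 405 nm absorbance of p-nitroaniline, reads at 0 and 120 min | benchmarks = DMSO-only low control, 5 µM PC-3 D3A high control | repeats = singlicate, each compound tested once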
VLA-4 inh – inhibition in a human VLA-4 binding assay; P13612; VLA-4 expressing cells, ligand binding flow cytometry; inhibition, % (about 7 µM as worked out from the volumes in the protocol); actives 0.2% (n = 330,000); AID 2557; in the data active = inhibition above about 50%
Lipid droplet – modulators of hepatic lipid droplet formation; actives 0.4% (n = 240,000); AML12 mouse hepatocytes, oleate lipid droplets, BODIPY imaging; inhibition, % at 6.5 µM;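 active = lipid droplet intensity inhibited by at least 50%, with more than 500 cells counted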
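Material: mouse AML12 hepatocyte cell line, fixed after treatment; Timing: compound with oleate, overnight; Technique: high-content imaging of BODIPY-stained droplets and DAPI nuclei; Probe or stimulus: oleate, 100 µM final; Dosing: compound at 6.5 µM only.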
GRK2 aptamer HTS – inhibitors of human GRK2 displacing RNA aptamer; P25098; bead flow cytometry, FAM-aptamer displacement from GRK2; inhibition of aptamer binding, % at 10 µM; actives 0.59% (n = 330,000); AID 488847;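 active = inhibition of aptamer binding above 40%, roughly 3 SD of noise, on plates passing a quality check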;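 note: median bead fluorescence of bound FAM aptamer so fluorescent compounds give negative values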
proCasp7 act – activates human procaspase-7, counter-screen for procaspase-3 activators. recombinant procaspase-7, Ac-DEVD-pNA absorbance 405 nm; D23A/D198A/D206A triple mutant, cannot self-cleave; scale: DMSO 0, 5 µM enzyme 100. activation, % at 8.5 µM. actives 0.093% (n = 330,000);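 active = percent activation above the screen-wide mean plus 3 SD, cut at about 25% in these data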
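Replicates: singlicate. Assay system: Procaspase-7 triple mutant (PC-7 D3A). Signal: 405 nm absorbance of p-nitroaniline. Times: 1 h preincubation, 2 h reaction. Buffer or medium: Zinc-free HEPES pH 7.4 with 300 mM NaCl, 0.01% Triton X-100. Also added: DEVD-pNA substrate. Benchmarks: DMSO wells as 0%, DMSO with 5 µM added PC-7 as 100%.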
GASC-1 inh – inhibitors of human GASC-1 (JMJD2C) demethylase; Q9H3R0; GST-JMJD2C(1-420) H3K9me3 demethylation, DELFIA europium; inhibition, % at 2.35 µM; actives 0.069% (n = 330,000);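 active = more than half of a compound's replicate wells show inhibition beyond 50%, single wells judged on their own value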;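 note: signal counts dimethyl H3K9 product captured on neutravidin plate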
Target sequence (Q9H3R0 1-420 limits assumed): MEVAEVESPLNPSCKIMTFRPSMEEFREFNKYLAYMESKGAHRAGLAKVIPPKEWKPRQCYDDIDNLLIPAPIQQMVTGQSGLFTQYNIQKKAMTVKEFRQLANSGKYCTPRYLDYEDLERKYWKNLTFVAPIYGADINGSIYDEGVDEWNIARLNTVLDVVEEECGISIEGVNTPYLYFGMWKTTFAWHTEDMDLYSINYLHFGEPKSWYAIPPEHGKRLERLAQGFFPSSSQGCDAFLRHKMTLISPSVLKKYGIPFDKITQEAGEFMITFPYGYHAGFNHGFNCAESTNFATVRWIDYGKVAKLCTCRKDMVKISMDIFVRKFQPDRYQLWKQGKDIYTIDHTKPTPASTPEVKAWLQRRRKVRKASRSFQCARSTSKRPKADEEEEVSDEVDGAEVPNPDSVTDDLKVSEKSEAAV
GRK2 inh confirm – human GRK2 inhibition confirmation, cherry pick 1. AID 504451. shares compounds with GRK2 aptamer HTS. actives 4% (n = 2,000). bead-bound GRK2, FAM-aptamer displacement, flow cytometry. aptamer displacement, % at 10 µM;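 active = aptamer displacement above 40%, near three times the noise of non-fluorescent compounds, on plates passing quality checks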;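 note: negative values mostly reflect intrinsic compound fluorescence rather than true enhancement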
FAM quench CP1 – quenches fluorescent RNA aptamer, GRK2 hit artifact | fluorescence response (% of DMSO), % at 10 µM | shares compounds with GRK2 aptamer HTS | 2,000 tested, under 10 active | Carboxyfluorescein RNA aptamer on beads, flow cytometry quenching; active compounds read low;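 active = compounds that quench the bead-bound fluorescent RNA probe, cutting fluorescence to under half of the solvent control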;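 note: counterscreen run without GRK2 so only probe quenching by compound is measured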
GRK2 CP2 – human GRK2 inhibition confirmation, cherry pick 2 | shares compounds with GRK2 aptamer HTS | bead-bound GRK2, FAM-aptamer displacement, flow cytometry | inhibition of aptamer binding, % at 10 µM | 360 tested, under 10 active;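 active = inhibition of aptamer binding above 40%, about triple the noise seen with nonglowing compounds, on plates passing quality control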;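 note: negative values mostly come from compounds that fluoresce themselves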
FAM quench SP – aptamer fluorescence quenching in GRK2 counter-screen; shares compounds with GRK2 aptamer HTS; carboxyfluorescein RNA aptamer beads, flow cytometry quenching; active compounds read low; fluorescence response vs DMSO, % at 10 µM; 360 tested, under 10 active;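 active = response vs DMSO under 50%, meaning signal dropped by over half, treated as fluorescence quencher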;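 note: labelled aptamer on streptavidin beads without GRK2 as a quench counter-screen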
Numbers stand for hits. Shown are actives, neighbours in structure and some others; about 1.3% of the full set was active somewhere.

Results for O=C(Cn1c(C(F)(F)F)nc2ccccc21)OCC(=O)c1c[nH]c2ccccc12 ?
proCasp3 act: inactive; VLA-4 inh: inactive; Lipid droplet: inactive; GRK2 aptamer HTS: 80; proCasp7 act: inactive; GASC-1 inh: inactive; GRK2 CP2: inactive; FAM quench SP: inactive

How did O=C(Nc1cc(Cl)ccc1Cl)c1noc2c1CCCC2 do in these assays?
proCasp3 act: inactive; VLA-4 inh: inactive; Lipid droplet: inactive; GRK2 aptamer HTS: inactive; proCasp7 act: inactive; GASC-1 inh: inactive

How did O=C(CCc1n[nH]c(=O)[nH]c1=O)N1CCCCC1 do in these assays?
proCasp3 act: inactive; VLA-4 inh: inactive; Lipid droplet: inactive; GRK2 aptamer HTS: inactive; proCasp7 act: inactive; GASC-1 inh: inactive; GRK2 inh confirm: inactive; FAM quench CP1: inactive

What do the screens show for `CC(C)NC(=O)C(=O)NC1CCCCCC1`?
proCasp3 act: inactive; VLA-4 inh: inactive; GRK2 aptamer HTS: 54; proCasp7 act: inactive; GASC-1 inh: inactive; GRK2 inh confirm: inactive; FAM quench CP1: inactive

What do the screens show for `COc1ccc(S(=O)(=O)N2CCC(C(=O)N3CCN(C)CC3)CC2)cc1OC`?
proCasp3 act: inactive; VLA-4 inh: inactive; Lipid droplet: inactive; GRK2 aptamer HTS: inactive; proCasp7 act: inactive; GASC-1 inh: inactive

Results for O=C(CSc1cn(CCNC(=O)c2cccs2)c2ccccc12)NC1CCCCC1 ?
proCasp3 act: inactive; VLA-4 inh: inactive; Lipid droplet: inactive; GRK2 aptamer HTS: inactive; proCasp7 act: inactive; GASC-1 inh: inactive; GRK2 CP2: inactive; FAM quench SP: inactive

Results for CCC(c1nnc(SCC(=O)Nc2cc(S(C)(=O)=O)ccc2Cl)n1Cc1ccccc1)N(C)C (stereo unspecified) ?
proCasp3 act: inactive; VLA-4 inh: inactive; Lipid droplet: inactive; GRK2 aptamer HTS: inactive; proCasp7 act: inactive; GASC-1 inh: inconclusive

What do the screens show for `C=CCn1cccc(C(=O)Nc2ccc(OC)c(Cl)c2)c1=O`?
proCasp3 act: inactive; VLA-4 inh: inactive; Lipid droplet: inactive; GRK2 aptamer HTS: inactive; proCasp7 act: inactive; GASC-1 inh: inactive

Results for CCC(C)c1ccc(NC(=S)NCc2cccnc2)cc1 (stereo unspecified) ?
proCasp3 act: inactive; VLA-4 inh: inactive; Lipid droplet: inactive; GRK2 aptamer HTS: inactive; proCasp7 act: inactive; GASC-1 inh: inactive

What do the screens show for `O=C(c1ccccc1)N1CCCCC(Cl)C1=O` (stereo unspecified)?
proCasp3 act: inactive; VLA-4 inh: inactive; Lipid droplet: inactive; GRK2 aptamer HTS: inactive; proCasp7 act: inactive; GASC-1 inh: inactive

How did COc1ccc(N2CCN(Cc3nc4cc(Cl)ccc4c(=O)[nH]3)CC2)cc1 do in these assays?
proCasp3 act: inactive; VLA-4 inh: inactive; Lipid droplet: inactive; GRK2 aptamer HTS: inactive; proCasp7 act: inactive; GASC-1 inh: inactive; GRK2 CP2: inactive; FAM quench SP: inactive

What do the screens show for `COc1ccc(N2Cc3cccc(C(=O)O)c3C2=O)cc1`?
proCasp3 act: inactive; VLA-4 inh: inactive; GRK2 aptamer HTS: 61; proCasp7 act: inactive; GASC-1 inh: inactive; GRK2 inh confirm: inactive; FAM quench CP1: inactive

What do the screens show for `CCC(=O)N=c1sc2cc([N+](=O)[O-])ccc2n1CCOC`?
proCasp3 act: inactive; VLA-4 inh: inactive; Lipid droplet: inactive; GRK2 aptamer HTS: inactive; proCasp7 act: inactive; GASC-1 inh: inactive

What do the screens show for `Cc1c(/C=N\NC(=O)c2c[nH]c3ccccc23)cnn1C`?
proCasp3 act: inactive; VLA-4 inh: inactive; Lipid droplet: inactive; GRK2 aptamer HTS: 99; proCasp7 act: inactive; GASC-1 inh: inactive; GRK2 inh confirm: inactive; FAM quench CP1: inactive

How did Cc1ccc(NC2=C([N+](=O)[O-])CS(=O)(=O)C2)cc1 do in these assays?
proCasp3 act: inactive; VLA-4 inh: inactive; Lipid droplet: inactive; GRK2 aptamer HTS: inactive; proCasp7 act: inactive; GASC-1 inh: inactive

What do the screens show for `O=C(OCc1nnc(-c2ccccc2)o1)C1CC(=O)N(CCc2ccccc2)C1` (stereo unspecified)?
proCasp3 act: inactive; VLA-4 inh: inactive; GRK2 aptamer HTS: inactive; proCasp7 act: inactive; GASC-1 inh: inactive; GRK2 inh confirm: inactive; FAM quench CP1: inactive

How did O=C(NCc1ccc2c(c1)OCO2)c1cc2ncc(Br)cn2n1 do in these assays?
proCasp3 act: inactive; VLA-4 inh: inactive; Lipid droplet: inactive; GRK2 aptamer HTS: inactive; proCasp7 act: inactive; GASC-1 inh: inactive; GRK2 inh confirm: inactive; FAM quench CP1: inactive

How did CN[C@H](CC(=O)O)C(=O)O do in these assays?
proCasp3 act: inactive; VLA-4 inh: inactive; GRK2 aptamer HTS: inactive; proCasp7 act: inactive; GASC-1 inh: inactive

What do the screens show for `O=C(NN1CCOCC1)c1cc(-c2ccccc2)nc2ccccc12`?
proCasp3 act: inactive; VLA-4 inh: inactive; GRK2 aptamer HTS: 71; proCasp7 act: inactive; GASC-1 inh: inactive; GRK2 inh confirm: inactive; FAM quench CP1: inactive

How did c1coc(-c2nnc(-c3ccco3)nn2)c1 do in these assays?
proCasp3 act: inactive; VLA-4 inh: inactive; Lipid droplet: inactive; GRK2 aptamer HTS: 88; proCasp7 act: inactive; GASC-1 inh: inactive; GRK2 inh confirm: inactive; FAM quench CP1: inactive

What do the screens show for `NS(=O)(=O)c1cccnc1Nc1ccc(Cl)c(Cl)c1`?
proCasp3 act: inactive; VLA-4 inh: inactive; Lipid droplet: inactive; GRK2 aptamer HTS: inactive; proCasp7 act: inactive; GASC-1 inh: inactive

Results for C/C=C(/C)C(=O)Nc1cccc(C2=NOC3(C2)C[C@@H](C(N)=O)N(C(=O)CC)C3)c1 (stereo partly specified) ?
proCasp3 act: inactive; VLA-4 inh: inactive; Lipid droplet: inactive; GRK2 aptamer HTS: inactive; proCasp7 act: inactive; GASC-1 inh: inactive
